Here are results for five molecules from ChEMBL document CHEMBL1145994, “CCR2: characterization of the antagonist binding site from a combined receptor modeling/mutagenesis approach” (J Med Chem, 2003).

The source made the active and inactive calls. The calls are words filed in the database; no cut-off is given here.

Test [1] concerns the target T1, C-C chemokine receptor type 2 (Homo sapiens, UniProt P41597). Briefly: Binding affinity of compound (10 uM) towards Y210A-292A receptor variant (double mutant CCR2 receptor) using radioligand [125I]MCP-1 in HEK 293 cells; Inactive. It counts as cell-based. The note with it: HEK293. In outline: (§1)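 Wild-type or point-mutant CCR2 cDNA in pcDNA3.1 transiently transfected into HEK-293T cells at 50–80% confluence, with a co-transfected human G-protein plasmid cocktail. Membranes harvested 48 h later by sonication and differential centrifugation.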
Target sequence in this assay (P41597 whole entry, looked up): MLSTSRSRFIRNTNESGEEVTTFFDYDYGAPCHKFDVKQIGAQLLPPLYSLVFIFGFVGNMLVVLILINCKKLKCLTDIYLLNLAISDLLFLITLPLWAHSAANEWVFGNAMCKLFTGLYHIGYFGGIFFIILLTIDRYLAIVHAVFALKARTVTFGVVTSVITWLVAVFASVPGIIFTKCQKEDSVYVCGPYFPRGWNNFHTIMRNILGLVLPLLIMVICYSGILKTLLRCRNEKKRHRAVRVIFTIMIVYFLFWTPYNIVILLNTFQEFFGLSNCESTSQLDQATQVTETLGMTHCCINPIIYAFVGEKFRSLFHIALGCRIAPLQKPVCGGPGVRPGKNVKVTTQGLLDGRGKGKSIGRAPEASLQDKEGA

Test [2] relates to T2, C-C chemokine receptor type 2 (Homo sapiens), P41597 [E291Q].
T2 sequence (whole entry): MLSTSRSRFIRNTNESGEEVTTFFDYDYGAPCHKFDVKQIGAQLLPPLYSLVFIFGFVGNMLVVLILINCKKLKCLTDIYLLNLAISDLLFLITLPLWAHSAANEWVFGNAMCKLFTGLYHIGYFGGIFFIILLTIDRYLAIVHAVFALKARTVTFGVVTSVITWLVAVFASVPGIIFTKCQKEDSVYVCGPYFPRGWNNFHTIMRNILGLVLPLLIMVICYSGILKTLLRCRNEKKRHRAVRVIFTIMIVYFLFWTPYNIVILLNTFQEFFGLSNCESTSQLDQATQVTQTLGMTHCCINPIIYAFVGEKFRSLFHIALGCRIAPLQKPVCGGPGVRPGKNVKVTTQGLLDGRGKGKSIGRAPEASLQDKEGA
Briefly: Binding affinity of compound (10 uM) towards E291Q receptor variant (mutant CCR2 receptor) using radioligand [125I]MCP-1 in HEK 293 cells; Inactive. Type of test: cell-based. The note with it: HEK293. The gist of the method: as §1

For test [3], the target named is C-C chemokine receptor type 2 (Homo sapiens, UniProt P41597, H121A). Briefly: Binding affinity of compound (10 uM) towards H121A receptor variant (mutant CCR2 receptor) using radioligand [125I]MCP-1 in HEK 293 cells. Type of test: cell-based, HEK293.
Sequence of C-C chemokine receptor type 2 (Homo sapiens, UniProt P41597, H121A) (P41597 whole entry H121A): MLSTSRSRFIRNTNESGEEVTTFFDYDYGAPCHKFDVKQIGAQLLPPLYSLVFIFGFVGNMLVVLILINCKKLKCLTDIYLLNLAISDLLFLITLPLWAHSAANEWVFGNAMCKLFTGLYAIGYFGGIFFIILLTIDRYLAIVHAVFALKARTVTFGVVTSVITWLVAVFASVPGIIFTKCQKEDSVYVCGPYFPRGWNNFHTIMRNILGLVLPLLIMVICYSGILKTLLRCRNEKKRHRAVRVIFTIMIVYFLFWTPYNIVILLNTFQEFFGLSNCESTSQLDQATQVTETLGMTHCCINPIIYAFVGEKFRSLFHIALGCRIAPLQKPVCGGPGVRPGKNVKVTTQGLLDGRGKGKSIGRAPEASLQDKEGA
Test [4] has as its target C-C chemokine receptor type 2 (Homo sapiens, UniProt P41597, H121F). Briefly: Binding affinity of compound (10 uM) towards H121F receptor variant (mutant CCR2 receptor) using radioligand [125I]MCP-1 in HEK 293 cells. Type of test: cell-based, HEK293.
The target of test [5] is C-C chemokine receptor type 2 (Homo sapiens, UniProt P41597, Q288A). Briefly: Binding affinity of compound (10 uM) towards Q288A receptor variant (mutant CCR2 receptor) using radioligand [125I]MCP-1 in HEK 293 cells. Type of test: cell-based, HEK293.
Sequence of C-C chemokine receptor type 2 (Homo sapiens, UniProt P41597, Q288A) (P41597 whole entry Q288A): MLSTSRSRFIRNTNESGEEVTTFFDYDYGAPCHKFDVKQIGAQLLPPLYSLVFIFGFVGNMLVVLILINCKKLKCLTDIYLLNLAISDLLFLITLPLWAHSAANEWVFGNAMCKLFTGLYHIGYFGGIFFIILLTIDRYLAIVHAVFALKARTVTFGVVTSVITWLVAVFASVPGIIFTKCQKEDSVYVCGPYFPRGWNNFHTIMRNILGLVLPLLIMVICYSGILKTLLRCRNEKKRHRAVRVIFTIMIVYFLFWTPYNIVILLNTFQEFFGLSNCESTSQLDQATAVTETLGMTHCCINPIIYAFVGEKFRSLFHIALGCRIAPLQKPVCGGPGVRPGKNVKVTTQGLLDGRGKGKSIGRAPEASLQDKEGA
The target in test [6] is C-C chemokine receptor type 2 (Homo sapiens, UniProt P41597, T292A). Briefly: Binding affinity of compound (10 uM) towards T292A receptor variant (mutant CCR2 receptor) using radioligand [125I]MCP-1 in HEK 293 cells. Type of test: cell-based, HEK293.
Sequence of C-C chemokine receptor type 2 (Homo sapiens, UniProt P41597, T292A) (P41597 whole entry T292A): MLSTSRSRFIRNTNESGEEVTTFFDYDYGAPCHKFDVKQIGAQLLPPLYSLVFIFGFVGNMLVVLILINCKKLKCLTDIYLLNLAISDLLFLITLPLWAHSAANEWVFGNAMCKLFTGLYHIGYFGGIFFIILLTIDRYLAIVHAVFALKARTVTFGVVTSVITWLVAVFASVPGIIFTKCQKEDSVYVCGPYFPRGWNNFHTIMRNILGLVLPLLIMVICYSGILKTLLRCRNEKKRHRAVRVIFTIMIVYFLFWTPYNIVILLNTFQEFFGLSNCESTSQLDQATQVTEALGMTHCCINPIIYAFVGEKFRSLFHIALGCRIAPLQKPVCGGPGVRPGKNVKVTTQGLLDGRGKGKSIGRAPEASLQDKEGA
Test [7] deals with T1, C-C chemokine receptor type 2. Briefly: Binding affinity of compound (10 uM) towards […] receptor variant (mutant CCR2 receptor) using radioligand [125I]MCP-1 in HEK 293 cells. Type of test: cell-based, HEK293. The gist of the method:
as §1
Target sequence in this assay (P41597 whole entry, looked up, stated change not applied): as the sequence (P41597 whole entry, looked up) above

The target is the same in test [8]. Briefly: Inhibitory activity against C-C chemokine receptor type 2 (antagonist activity). It counts as functional.
Target sequence in this assay (P41597 whole entry): as the sequence (P41597 whole entry, looked up) above
For test [9] the target is unchanged. Briefly: Inhibition of chemotaxis by C-C chemokine receptor type 2 antagonist in human monocytes was measured in the presence 1 nM MCP-1. It counts as functional, cell-based. The gist of the method:
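Human monocyte chemotaxis driven by 1 nM MCP-1 as agonist. Antagonist added from a 10 mM DMSO stock, final 10 nM to 10 μM; vehicle control included. Values reported as pKb.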
Target sequence in this assay (P41597 whole entry, looked up): as above

Test [10] shares this target. Briefly: Binding displacement of [125I]MCP-1 (0.14 nM) was measured on CHO cell membranes expressing human CCR2 (C-C chemokine receptor type 2).
Target sequence in this assay (P41597 whole entry): as the sequence (P41597 whole entry, looked up) above
Test [11] has as its target C-C chemokine receptor type 2 (Homo sapiens, UniProt P41597, D284A). Briefly: Binding affinity of compound (10 uM) towards D284A receptor variant (mutant CCR2 receptor) using radioligand [125I]MCP-1 in HEK 293 cells. It counts as cell-based, HEK293.
Test [12] concerns the target T1, C-C chemokine receptor type 2. Briefly: Binding affinity of compound (10 uM) towards WT receptor variant (mutant C-C chemokine receptor type 2) using radioligand [125I]MCP-1 in HEK 293 cells. It counts as cell-based. The conditions noted are these: hek293.
Target sequence in this assay (P41597 whole entry, looked up, stated change not applied): as the sequence (P41597 whole entry, looked up) above
Test [13] concerns the target C-C chemokine receptor type 2 (Homo sapiens, UniProt P41597, Y49F). Briefly: Binding affinity of compound (10 uM) towards Y49F receptor variant (mutant CCR2 receptor) using radioligand [125I]MCP-1 in HEK 293 cells. It counts as cell-based, HEK293.
Test [14] deals with C-C chemokine receptor type 2 (Homo sapiens, UniProt P41597, H121A/T292A). Briefly: Binding affinity of compound (10 uM) towards H121A/T292A receptor variant (double mutant CCR2 receptor) using radioligand [125I]MCP-1 in HEK 293 cells. Type of test: cell-based, HEK293. The gist of the method: as §1
Sequence of C-C chemokine receptor type 2 (Homo sapiens, UniProt P41597, H121A/T292A) (P41597 whole entry H121A/T292A): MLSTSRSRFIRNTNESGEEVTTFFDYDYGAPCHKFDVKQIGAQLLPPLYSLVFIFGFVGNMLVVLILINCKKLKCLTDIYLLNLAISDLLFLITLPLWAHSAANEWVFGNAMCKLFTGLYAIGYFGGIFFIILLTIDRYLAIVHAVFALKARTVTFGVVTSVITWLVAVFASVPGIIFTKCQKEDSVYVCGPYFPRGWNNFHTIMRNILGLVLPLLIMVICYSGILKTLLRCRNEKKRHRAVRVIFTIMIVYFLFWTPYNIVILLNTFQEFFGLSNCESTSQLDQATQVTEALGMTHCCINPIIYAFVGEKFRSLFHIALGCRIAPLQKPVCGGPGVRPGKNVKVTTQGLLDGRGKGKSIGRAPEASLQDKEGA
The target of test [15] is C-C chemokine receptor type 2 (Homo sapiens, UniProt P41597, T290A). Briefly: Binding affinity of compound (10 uM) towards T290A receptor variant (mutant CCR2 receptor) using radioligand [125I]MCP-1 in HEK 293 cells. Type of test: cell-based, HEK293. In outline: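 HEK 293 cells transiently transfected with point-mutated human CCR2 (lipofectAMINE Plus, with a human G-protein plasmid cocktail). Membranes were harvested 48 h later in HEPES pH 7/sucrose/EDTA with protease inhibitors.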
Sequence of C-C chemokine receptor type 2 (Homo sapiens, UniProt P41597, T290A) (P41597 whole entry T290A): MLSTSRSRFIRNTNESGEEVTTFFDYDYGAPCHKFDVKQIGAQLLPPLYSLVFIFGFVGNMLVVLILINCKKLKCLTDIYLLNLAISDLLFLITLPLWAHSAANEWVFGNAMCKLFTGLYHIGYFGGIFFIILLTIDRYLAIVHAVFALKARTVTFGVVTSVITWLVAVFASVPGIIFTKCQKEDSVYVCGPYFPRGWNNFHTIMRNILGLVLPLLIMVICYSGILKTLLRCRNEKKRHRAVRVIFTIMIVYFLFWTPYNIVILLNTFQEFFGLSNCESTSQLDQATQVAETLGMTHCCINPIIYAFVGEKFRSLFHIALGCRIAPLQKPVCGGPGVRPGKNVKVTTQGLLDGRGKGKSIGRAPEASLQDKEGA

Test [16] deals with C-C chemokine receptor type 2 (Homo sapiens, UniProt P41597, E291Q). Briefly: Binding affinity of compound (10 uM) towards E291Q receptor variant (mutant CCR2 receptor) using radioligand [125I]MCP-1 in HEK 293 cells. Type of test: cell-based, HEK293. The gist of the method: as §1
The target in test [17] is T1, C-C chemokine receptor type 2. The conditions noted are these: HEK293.
Target sequence in this assay (P41597 whole entry, looked up): as the sequence (P41597 whole entry, looked up) above
Test [18] deals with T2, C-C chemokine receptor type 2 (Homo sapiens), P41597 [E291Q]. The conditions noted are these: HEK293.
The target of test [19] is T1, C-C chemokine receptor type 2. The conditions noted are these: HEK293. The source holds these as a separate data set.
Target sequence in this assay (P41597 whole entry, looked up): as above

One may read the Ki as a dissociation constant, usually derived from enzyme kinetics or from competition with a known ligand. Low readings indicate higher affinity, high ones lower affinity. The term IC50 denotes the midpoint of a concentration-inhibition curve. The term pKb denotes the Kb on a negative log10 scale, so that one unit is a factor of ten. A higher pKb goes with a small Kb.

Sequence of C-C chemokine receptor type 2 (Homo sapiens, UniProt P41597, Y49F) (P41597 whole entry Y49F): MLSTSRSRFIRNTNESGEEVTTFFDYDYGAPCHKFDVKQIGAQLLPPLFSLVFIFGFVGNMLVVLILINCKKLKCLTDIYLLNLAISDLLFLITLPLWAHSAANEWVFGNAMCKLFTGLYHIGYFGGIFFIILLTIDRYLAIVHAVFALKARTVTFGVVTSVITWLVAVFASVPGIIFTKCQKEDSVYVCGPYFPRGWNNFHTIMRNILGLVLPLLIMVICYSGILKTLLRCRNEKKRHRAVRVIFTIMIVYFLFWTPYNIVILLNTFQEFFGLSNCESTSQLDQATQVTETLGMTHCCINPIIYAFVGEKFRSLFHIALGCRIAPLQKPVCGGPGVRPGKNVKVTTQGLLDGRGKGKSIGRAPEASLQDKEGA
Sequence of C-C chemokine receptor type 2 (Homo sapiens, UniProt P41597, H121F) (P41597 whole entry H121F): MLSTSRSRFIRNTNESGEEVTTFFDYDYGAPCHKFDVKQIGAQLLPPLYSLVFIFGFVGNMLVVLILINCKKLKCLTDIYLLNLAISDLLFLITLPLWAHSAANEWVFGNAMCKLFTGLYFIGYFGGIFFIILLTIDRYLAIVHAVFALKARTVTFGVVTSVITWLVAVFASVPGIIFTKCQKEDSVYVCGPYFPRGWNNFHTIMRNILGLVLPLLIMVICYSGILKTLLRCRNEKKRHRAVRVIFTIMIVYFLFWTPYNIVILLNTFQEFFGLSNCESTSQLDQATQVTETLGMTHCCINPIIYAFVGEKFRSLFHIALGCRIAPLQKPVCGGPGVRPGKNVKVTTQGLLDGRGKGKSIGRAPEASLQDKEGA
Sequence of C-C chemokine receptor type 2 (Homo sapiens, UniProt P41597, D284A) (P41597 whole entry D284A): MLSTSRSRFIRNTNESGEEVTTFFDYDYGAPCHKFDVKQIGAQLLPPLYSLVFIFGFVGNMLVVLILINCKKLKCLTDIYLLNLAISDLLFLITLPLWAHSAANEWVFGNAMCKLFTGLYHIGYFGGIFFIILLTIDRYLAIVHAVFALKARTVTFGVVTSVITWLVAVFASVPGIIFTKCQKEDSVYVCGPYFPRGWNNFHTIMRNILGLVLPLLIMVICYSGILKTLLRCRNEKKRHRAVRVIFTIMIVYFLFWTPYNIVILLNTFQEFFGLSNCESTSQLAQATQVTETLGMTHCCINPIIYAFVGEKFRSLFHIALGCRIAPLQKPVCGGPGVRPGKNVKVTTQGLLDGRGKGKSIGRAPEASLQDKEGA

Take `Cc1ccc(CN2CC[C@@H](NC(=O)CNC(=O)c3cccc(C(F)(F)F)c3)C2)c(C)c1`: the “Log Ki” value in test [1] and in test [2] was “inactive” in each case. Moreover, the inhibition constant Ki is 2570 nM in test [3]; 661 nM in test [4]; 316 nM in test [5]; 7760 nM in [6]; 1820 nM in test [7]; 288 nM in test [10]. Further, the Ki in test [11] is 724 nM; in test [13], 316 nM. Moreover, the midpoint of inhibition in test [8], the IC50, lay at 54 nM. In [9], this molecule showed a pKb of 6.4. In addition, the “Log Ki” value in test [12] is listed as -6.47.
Consider `O=C(/C=C/c1ccc(Cl)c(Cl)c1)NCCCCCN1CCC(c2c[nH]c3ccc(O)cc23)CC1`, for which the “Log Ki” value in [2] is “inactive”. Besides, the inhibition constant Ki in [3] was 2510 nM; in [14], 2090 nM; in [4], 166 nM; in [5], 170 nM; in test [15], 129 nM; in test [6], 724 nM. Besides, the Ki in test [7] is 562 nM; in test [11] it was 229 nM; in test [13], 16.6 nM. For the same molecule, the negative logarithm of the Kb (pKb) in test [9] amounted to 7.71. In addition, the “Log Ki” value in [12] is on record as -7.
Take `Cc1ccc(-c2ccc3c(c2)C=C(C(=O)Nc2ccc(C[N+](C)(C)C4CCOCC4)cc2)CCC3)cc1.[Cl-]`: the inhibition constant Ki in test [16] was 148 nM; in [3] it was 17.8 nM; in [14], 182 nM; in test [4], 2.63 nM; in test [5] it was 9.77 nM; in [15], 21.4 nM. Besides, the inhibition constant (Ki) in [6] was 28.8 nM; in [7], 105 nM; in test [10], 4.17 nM; in test [11] it was 12.6 nM; in test [13], 27.5 nM. The pKb in test [9] came to 9.53. The “Log Ki” value in test [12] is listed as -8.16.
In the case of `Cc1ccc2c(c1)C1(CCN(CCc3nc(-c4ccccc4)oc3C)CC1)OC(=O)N2`, the pKb in test [9] worked out at 7.57. Besides, the “Log Ki” value in [17], in test [18] and in [19] was “inactive” throughout.
As for `Cc1ccc(-c2ccc3c(c2)C=C(C(=O)Nc2ccc(CN(C)C4CCOCC4)cc2)CCC3)cc1`, in test [1], the “Log Ki” value was “inactive”. Moreover, the inhibition constant Ki was 2040 nM in [16]; 302 nM in test [3]; 4790 nM in test [14]; 24 nM in test [4]; 229 nM in test [5]; 105 nM in test [15]. Besides, the Ki is 759 nM in [6]; 2570 nM in test [7]; 28.8 nM in test [10]; 589 nM in test [11]; 151 nM in test [13]. Moreover, the pKb in test [9] came to 8.63. For the same molecule, the “Log Ki” value in test [12] is on record as -7.16.
